The full list was thinned out, with hits kept by preference.
PKD1 inh – inhibitors of human PKD1 kinase, biochemical, fluorescence polarization | Serine/threonine-protein kinase D1 (Homo sapiens), Q15139 | PKD1 kinase fluorescence polarization assay | inhibition, % (test concentration not listed) | 200,000 compounds, 0.056% hits
Target sequence (Q15139 whole entry, looked up): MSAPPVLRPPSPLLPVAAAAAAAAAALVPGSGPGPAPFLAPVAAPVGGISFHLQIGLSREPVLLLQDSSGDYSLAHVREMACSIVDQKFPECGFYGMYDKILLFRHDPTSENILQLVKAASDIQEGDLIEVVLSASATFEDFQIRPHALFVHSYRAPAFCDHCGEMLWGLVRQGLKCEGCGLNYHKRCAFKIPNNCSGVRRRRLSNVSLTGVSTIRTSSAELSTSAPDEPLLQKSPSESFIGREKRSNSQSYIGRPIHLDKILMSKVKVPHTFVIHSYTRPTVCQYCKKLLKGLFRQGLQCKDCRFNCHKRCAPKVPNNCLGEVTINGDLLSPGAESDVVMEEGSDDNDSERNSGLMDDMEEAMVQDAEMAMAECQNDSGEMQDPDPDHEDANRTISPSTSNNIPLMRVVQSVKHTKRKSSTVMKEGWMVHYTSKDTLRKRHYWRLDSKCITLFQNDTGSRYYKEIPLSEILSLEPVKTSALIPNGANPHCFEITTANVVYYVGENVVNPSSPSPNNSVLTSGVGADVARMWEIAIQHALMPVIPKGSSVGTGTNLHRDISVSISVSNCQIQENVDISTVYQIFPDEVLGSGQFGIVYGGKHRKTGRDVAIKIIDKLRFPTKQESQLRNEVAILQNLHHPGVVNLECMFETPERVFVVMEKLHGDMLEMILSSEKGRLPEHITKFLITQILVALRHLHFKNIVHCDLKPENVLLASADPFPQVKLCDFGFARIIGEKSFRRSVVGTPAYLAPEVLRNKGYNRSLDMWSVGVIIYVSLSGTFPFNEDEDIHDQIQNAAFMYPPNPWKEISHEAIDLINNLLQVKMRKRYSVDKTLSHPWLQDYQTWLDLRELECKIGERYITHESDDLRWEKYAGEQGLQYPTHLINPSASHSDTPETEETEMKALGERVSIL
Avidin bead fluor – green autofluorescence of compounds with avidin beads – biophysical, 488/530 nm, flow cytometry, artefact control, profiling panel | 220,000 compounds, 0.38% hits | AID 1775, 2009 | compound fluorescence 488/530 nm; active compounds read high | fluorescence (KMESF) at 10 µM; in the data active = fluorescence above about 47
Lmaj promast – Leishmania major promastigote growth inhibition, primary screen. Leishmania major promastigotes, resazurin fluorescence viability. inhibition, % at 10 µM. 200,000 compounds, 9% hits;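 note: promastigotes grown with compound for 44 hours at 28 °C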
GSH fluor – compound fluorescence on glutathione beads, profiling panel, artefact control, biophysical, 488/530 nm, flow cytometry | AID 1776, 2009 | fluorescence (KMESF) at 10 µM | 190,000 compounds, 0.25% hits | GSH beads flow cytometry, compound fluorescence 488/530 nm; active compounds read high; in the data active = fluorescence above about 89;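 note: glutathione beads carrying GST-tagged Bcl family fusion proteins plus one bare bead set; values are compound well signal with DMSO vehicle wells as background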
ABCB1 inh – ABCB1 efflux pump inhibitors, primary screen, cell-based, multiplex, flow cytometry, ABCG2 counter-screen. CCRF-Adr cells, JC-1 efflux. inhibition, % at 6.6 µM. 190,000 compounds, 0.067% hits; in the data active = inhibition above about 40%;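 note: 0% = vehicle and 100% = reference inhibitor; higher value means more JC-1 retained so stronger ABCB1 efflux block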
ABCG2 inh – ABCG2 efflux pump inhibitors, primary screen, multiplex with ABCB1, IgMXP3 cells, flow cytometry. JC-1 efflux. inhibition, % at 6.6 µM. Broad substrate specificity ATP-binding cassette transporter ABCG2 (Homo sapiens), Q9UNQ0. 190,000 compounds, 0.1% hits;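 active = inhibition above 80%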;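 note: 0% = DMSO and 100% = nicardipine control wells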
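Measure – % inhibition of efflux relative to nicardipine and DMSO · Test system – ABCG2 IgMXP3 and barcoded ABCB1 CCRF-Adr cell mix · Control set – nicardipine as high control, DMSO as low control · Compound – one concentration, 6.6 µM final · Signal – flow cytometry of retained JC-1 fluorescence · Timing – 10 min exposure at 25 °C with rotation, no wash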
Starred values were filed as active, the others as inactive. Cut-off read from the data, not from the text of the source, unless noted: active = inhibition above about 50%; inactive = the rest.

What do the screens show for `Cc1nnc(N/N=C/c2ccc([N+](=O)[O-])cc2)n1N`?
PKD1 inh: 3; Avidin bead fluor: 22; Lmaj promast: 11; GSH fluor: 57; ABCB1 inh: 0; ABCG2 inh: 0

Results for Cc1cc2cc(C)c3nnc(SCC(=O)Nc4ccc(S(=O)(=O)N5CCCCC5)cc4)n3c2cc1C ?
PKD1 inh: 4; Avidin bead fluor: 13; Lmaj promast: 56*; GSH fluor: 7; ABCB1 inh: 1; ABCG2 inh: 1

What do the screens show for `Cc1cc(C(=O)Nc2cccc(S(=O)(=O)N3CCCCC3)c2)c2ccccc2n1`?
PKD1 inh: -1; Avidin bead fluor: 26; Lmaj promast: 3; GSH fluor: 16; ABCB1 inh: 1; ABCG2 inh: 3

What do the screens show for `Cc1cc(C)c2c(c1)-c1c(ssc1=S)C(C)(C)N2C(=O)CN1C(=O)c2ccccc2C1=O`?
PKD1 inh: -9; Avidin bead fluor: 14; Lmaj promast: 97*; GSH fluor: 11; ABCB1 inh: 6; ABCG2 inh: 31

Results for CCCCCCN(C(=O)CCCCCN1C(=O)NC(c2ccc(-c3ccccc3)cc2)C(C(=O)OCc2ccccc2)=C1C)C(C(=O)NCCCC)c1ccc(O)c(C(=O)OC)c1 (stereo not given) ?
Avidin bead fluor: 9

Results for CCN1CCCC1CNc1ncnc2c1[nH]c1ccc(Cl)cc12 (stereo not given) ?
PKD1 inh: 0; Avidin bead fluor: 8; Lmaj promast: 96*; GSH fluor: 16; ABCB1 inh: 0; ABCG2 inh: -1

What do the screens show for `CN1CCc2c(sc3c2C(=O)NC(c2ccc(-c4ccc(Cl)cc4)o2)N3)C1` (stereo not given)?
Avidin bead fluor: 9

How did C=CCn1c(=O)/c(=C2/Sc3ccccc3N2CC)s/c1=C1/C(=O)NN=C1C do in these assays?
PKD1 inh: 0; Avidin bead fluor: 12; Lmaj promast: 97*; GSH fluor: 13; ABCB1 inh: 0; ABCG2 inh: 2

What do the screens show for `Cc1cc(C)cc(NC(=S)NCC2CCCO2)c1` (stereo not given)?
PKD1 inh: 0; Avidin bead fluor: 11; Lmaj promast: 11; GSH fluor: 28; ABCB1 inh: 0; ABCG2 inh: 3

How did CN1CCN(C(=O)C2=C[C@@H](c3csc4ccccc34)C[C@@H](OCc3ccc(CO)cc3)O2)CC1 do in these assays?
PKD1 inh: -1; Avidin bead fluor: 7; Lmaj promast: 90*; GSH fluor: 17; ABCB1 inh: 0; ABCG2 inh: 1

Results for CC(C)(C)C(=O)/C=C/Nc1ccccc1O ?
PKD1 inh: -2; Avidin bead fluor: 6; Lmaj promast: 98*; GSH fluor: 41; ABCB1 inh: 0; ABCG2 inh: 3

How did Cc1cc(C)n(C(C[N+](=O)[O-])c2ccc(Cl)cc2)n1 (stereo not given) do in these assays?
PKD1 inh: -1; Avidin bead fluor: 7; Lmaj promast: 100*; GSH fluor: 13; ABCB1 inh: 1; ABCG2 inh: 8

How did C=CCn1c(SCC(=O)c2ccc(Br)cc2)nnc1C(CC(C)C)NC(=O)c1cccs1 (stereo not given) do in these assays?
PKD1 inh: -2; Avidin bead fluor: 18; Lmaj promast: 34; GSH fluor: 31; ABCB1 inh: 2; ABCG2 inh: 15

How did CCOc1cc(CNc2ccc3c(c2)OCCO3)cc(Br)c1OCC(N)=O do in these assays?
PKD1 inh: 2; Avidin bead fluor: 11; Lmaj promast: 10; GSH fluor: 22; ABCB1 inh: 0; ABCG2 inh: 1

How did O=C(Nc1ccc(F)cc1)c1ccccc1S(=O)(=O)c1ccccc1[N+](=O)[O-] do in these assays?
PKD1 inh: 4; Avidin bead fluor: 9; Lmaj promast: 58*; GSH fluor: 5; ABCB1 inh: 2; ABCG2 inh: 8
